Experimental data of several laboratories.
Each line is one published result; the experiments were not run side by side. pEC50: −log10 of the molar value.
Effect on: cell growth or viability

[NH2][Pt]([NH2])([Cl])[Cl] — GI50 (HeLa; SRB): 1.9 µM
C=C(NC(=O)C(=C)NC(=O)c1csc(C2=N[C@@H]3c4csc(n4)[C@H]4NC(=O)c5csc(n5)[C@H]([C@](C)(O)[C@@H](C)O)NC(=O)[C@H]5CSC(=N5)/C(=C/C)NC(=O)[C@H]([C@@H](C)O)NC(=O)c5csc(n5)[C@]3(CC2)NC(=O)[C@H](C)NC(=O)C(=C)NC(=O)[C@H](C)NC(=O)[C@H]([C@@H](C)CC)N[C@@H]2C=Cc3c([C@H](C)O)cc(nc3[C@H]2O)C(=O)O[C@@H]4C)n1)C(N)=O — pEC50 (NCI-H1792): 5.49
CCC(=CCc1c(O)cc2c(c1O)C(=O)C[C@H](c1ccccc1O)O2)CC — inhibition (HeLa; MTT; 120 µM, 48 h): 81.5%
CCOc1ccc(-c2cc(C(=O)O)c(-c3ccc(Cl)cc3)o2)cc1 — pEC50 (SK-MEL-2; MTT; 48 h): 4.14
CCC(=CCc1c(O)cc2c(c1O)C(=O)CC(c1ccc(O)cc1)O2)CC (stereo in doubt) — inhibition (HeLa; MTT; 6.25 µM, 48 h): 9.54%
CCOc1ccc(C(=O)CC(SCc2ccc(Cl)cc2)C(=O)O)cc1 (stereo not drawn) — pEC50 (U2OS; MTT; 48 h): 3.89
C[C@H](Nc1ccc2c(c1)OCCn1cc(N3C(=O)OC[C@H]3C(F)F)nc1-2)C(N)=O — pEC50 (Detroit 562; ATP luminescence; 5 days): 7.08
Cc1nc(Nc2ncc(C(=O)Nc3c(C)cccc3Cl)s2)cc(N2CC[C@H](O)C2)n1 — inhibition (SU-DHL-6; ATP luminescence; 10 µM, 72 h): 97%
CCOC(=O)c1cc(-c2ccc(OCC)cc2)oc1-c1ccc(Cl)cc1 — pEC50 (U2OS; MTT; 48 h): 3.72
N#CSCc1cc(=O)oc2cc(O)ccc12 — GI50 (HeLa; SRB): 3.7 µM
CCOc1ccc(C(=O)CC(SCc2ccc(Cl)cc2)C(=O)OC)cc1 (stereo not drawn) — pEC50 (SK-MEL-2; MTT; 48 h): 4.64
N#CSCCCCOc1ccc2c(-c3ccccc3)cc(=O)oc2c1 — GI50 (HeLa; SRB): 25 µM
